Measurements reported in ChEMBL document CHEMBL1122876, “Quantitative structure-activity relationship of antifolate inhibition of bacteria cell cultures resistant and sensitive to methotrexate” (1985).
Several values for one entry are separate records, joined by “and”; a condition that tells them apart may be missing. Equal entries are not always repeated.

Assays:
Escherichia coli [1] = assay: Inhibition of growth of methotrexate sensitive (MB1417) strain of Escherichia coli cells; assay type: functional
In short: (§1)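 E. coli cultures kept on nutrient agar slants. Inoculum from two serial 24 h, 37 °C transfers in glucose-salts medium with 0.6% vitamin-free acid-hydrolyzed casein, washed twice, then diluted to about 15 cells/mL. Each 10 mL tube held basal medium, 25% glucose solution (1 mL) and inhibitor dissolved in water or 0.04 M HCl, diluted in sterile water. C = molar concentration giving 50% culture inhibition.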

Escherichia coli [2] = assay: Inhibition of growth of methotrexate resistant (MB1428) strain of Escherichia coli cells; assay type: functional; in short: as §1
[3] = target: T1, Dihydrofolate reductase type 1 (Escherichia coli) (UniProt P00382)
T1 sequence (whole entry): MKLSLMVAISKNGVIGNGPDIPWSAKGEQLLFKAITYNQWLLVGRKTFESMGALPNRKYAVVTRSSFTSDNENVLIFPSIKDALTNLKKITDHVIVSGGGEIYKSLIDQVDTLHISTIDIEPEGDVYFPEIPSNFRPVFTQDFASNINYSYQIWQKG

Escherichia coli [4] = assay: Inhibition of growth of methotrexate-sensitive (MB1417) strain of Escherichia coli cells.; assay type: functional; in short: as §1
Escherichia coli [5] = assay: Inhibition of growth of methotrexate-resistant (MB1428) strain of Escherichia coli cells.; assay type: functional; in short: as §1
Escherichia coli [6] = assay: Compound was evaluated for the inhibition of growth of methotrexate sensitive (MB1417) strain of Escherichia coli cells; d=values could not be determined due to solubility problems encountered with these congener; assay type: functional, organism-based; in short: as §1
Escherichia coli [7] = assay: Compound was evaluated for the inhibition of growth of methotrexate resistant (MB1428) strain of Escherichia coli cells; d=values could not be determined due to solubility problems encountered with these congener; assay type: functional, organism-based; in short: as §1
Escherichia coli [8] = assay: The compound was evaluated for the inhibition of growth of methotrexate resistant (MB1428) strain of Escherichia coli cells; d=values could not be determined due to solubility problems encountered with these congener; assay type: functional, organism-based

Row | SMILES | Log 1/C (Escherichia coli [4]) | Log 1/C (Escherichia coli [5]) | other results
1 | CC1(C)N=C(N)N=C(N)N1c1cccc(COc2cccc(CO)c2)c1 |  |  | Log 1/C (Escherichia coli [1]): 2.38; Log 1/C (Escherichia coli [2]): 2.51; Log 1/Ki app [3]: 6.19
2 | Nc1ncc(Cc2cccc(Cl)c2)c(N)n1 | 4.92 | 3.46 | 
3 | CCCCCCCCCCCOc1cccc(N2C(N)=NC(N)=NC2(C)C)c1 |  |  | Log 1/C (Escherichia coli [1]): 5.5; Log 1/C (Escherichia coli [2]): 5.5; Log 1/Ki app [3]: 6.19
4 | COc1cc(Cc2cnc(N)nc2N)cc(OC)c1SC [METIOPRIM] | 6.97 | 5.66 | 
5 | CC1(C)N=C(N)N=C(N)N1c1cccc(OCc2ccc(Cl)c(Cl)c2)c1 |  |  | Log 1/C (Escherichia coli [1]): 4.13; Log 1/C (Escherichia coli [2]): 4.01; Log 1/Ki app [3]: 6.15
6 | CCc1cccc(OCc2cccc(N3C(N)=NC(N)=NC3(C)C)c2)c1 |  |  | Log 1/C (Escherichia coli [1]): 3.67; Log 1/C (Escherichia coli [2]): 3.98; Log 1/Ki app [3]: 5.95
7 | CC1(C)N=C(N)N=C(N)N1c1cccc(COc2cccc(C#N)c2)c1 |  |  | Log 1/C (Escherichia coli [1]): 2.74; Log 1/C (Escherichia coli [2]): 3.02; Log 1/Ki app [3]: 6.05
8 | Cc1nc(N)nc(N)c1-c1ccc(Cl)c(Cl)c1 [METOPRINE] | 4.24 | 4.35 | 
9 | COc1ccc(Cc2cnc(N)nc2N)cc1 | 5.24 and 4.77 | 3.46 and 3.7 | 
10 | COc1ccc(OC)c(Cc2cnc3nc(N)nc(N)c3c2C)c1 [PIRITREXIM] | 5.95 | 4.56 | 
11 | CCCCOc1cccc(N2C(N)=NC(N)=NC2(C)C)c1 |  |  | Log 1/C (Escherichia coli [1]): 3.29; Log 1/C (Escherichia coli [2]): 3.49
12 | COc1ccc(Cc2cnc(N)nc2N)cc1OC [DIAVERIDINE] | 6.08 | 4.46 | 
13 | CN(C)c1ccc(Cc2cnc(N)nc2N)cc1 | 4.94 | 3.46 | 
14 | COCCOc1cccc(Cc2cnc(N)nc2N)c1 | 4.33 | 2.92 | 
15 | CCCCCCCCOc1cccc(Cc2cnc(N)nc2N)c1 |  | 4.41 | Log 1/C (Escherichia coli [6]): Not detected
16 | CC(C)(C)c1cccc(OCc2cccc(N3C(N)=NC(N)=NC3(C)C)c2)c1 |  |  | Log 1/C (Escherichia coli [1]): 4.1; Log 1/C (Escherichia coli [2]): 4.19; Log 1/Ki app [3]: 6.06
17 | CC1(C)N=C(N)N=C(N)N1c1cccc(OCCOc2cccc(C(F)(F)F)c2)c1 | 4.01 | 4.14 | 
18 | CCOCc1cccc(N2C(N)=NC(N)=NC2(C)C)c1 |  |  | Log 1/Ki app [3]: 5.92
19 | CCCCCCCCOc1c(OC)cc(Cc2cnc(N)nc2N)cc1OC | 5.18 |  | Log 1/C (Escherichia coli [7]): Not detected
20 | CCc1nc(N)nc(N)c1-c1ccc(Cl)cc1 [PYRIMETHAMINE] | 4.21 | 3.56 | 
21 | COc1cc(Cc2cnc(N)nc2N)cc(OC)c1Br [BRODIMOPRIM] | 6.67 | 5.69 | 
22 | CC1(C)N=C(N)N=C(N)N1c1ccc(Cl)cc1 [CYCLOGUANIL] | 2.47 | 2.5 | 
23 | CC1(C)N=C(N)N=C(N)N1c1cccc(COc2cccc(NC(=N)S)c2)c1 |  |  | Log 1/Ki app [3]: 6.17
24 | CC1(C)N=C(N)N=C(N)N1c1cccc(CSc2ccccc2)c1 |  |  | Log 1/C (Escherichia coli [1]): 3.39; Log 1/C (Escherichia coli [2]): 3.52
25 | CCCCCCCCCCCCCCOc1cccc(N2C(N)=NC(N)=NC2(C)C)c1 |  |  | Log 1/Ki app [3]: 5.85
26 | Cc1cccc(Cc2cnc(N)nc2N)c1 | 4.91 | 3.29 | 
27 | COc1cccc(OCc2cccc(N3C(N)=NC(N)=NC3(C)C)c2)c1 |  |  | Log 1/C (Escherichia coli [1]): 3.21; Log 1/C (Escherichia coli [2]): 3.26; Log 1/Ki app [3]: 6.02

Row | SMILES | Log 1/C (Escherichia coli [4]) | Log 1/C (Escherichia coli [5]) | other results
28 | Nc1ncc(Cc2ccc(Br)cc2)c(N)n1 | 5.12 | 3.69 | 
29 | CCOc1cc(Cc2cnc(N)nc2N)ccc1OCc1ccccc1 | 5.04 |  | Log 1/C (Escherichia coli [8]): Not detected
30 | Nc1ncc(Cc2ccccc2)c(N)n1 | 4.28 | 2.92 | 
31 | COc1cc(Cc2cnc(N)nc2N)cc(OC)c1OC [TRIMETHOPRIM] | 6.61 | 5.34 | 
32 | COCc1cccc(Cc2cnc(N)nc2N)c1 | 4.68 | 2.98 | 
33 | CC1(C)N=C(N)N=C(N)N1c1cccc(COc2cccc(NC(N)=O)c2)c1 |  |  | Log 1/Ki app [3]: 5.91
34 | CC1(C)N=C(N)N=C(N)N1c1cccc(OCC23CC4CC(CC(C4)C2)C3)c1 |  |  | Log 1/C (Escherichia coli [1]): 4.49; Log 1/C (Escherichia coli [2]): 4.63
35 | CCCCOc1ccc(Cc2cnc(N)nc2N)cc1 | 4.76 | 4.01 | 
36 | CCCCCCCOc1cccc(Cc2cnc(N)nc2N)c1 | 4.88 | 4.84 | 
37 | CS(=O)(=O)Oc1cccc(Cc2cnc(N)nc2N)c1 | 4.59 | 3.35 | 
38 | Cc1cccc(SCc2cccc(N3C(N)=NC(N)=NC3(C)C)c2)c1 |  |  | Log 1/C (Escherichia coli [1]): 3.87; Log 1/C (Escherichia coli [2]): 3.76; Log 1/Ki app [3]: 6.57
39 | Nc1ncc(Cc2cccc(O)c2)c(N)n1 | 4.35 | 2.94 | 
40 | CC1(C)N=C(N)N=C(N)N1c1cccc(S(=O)(=O)F)c1 | 2.5 | 2 | 
41 | CC1(C)N=C(N)N=C(N)N1c1cccc(COc2cccc(Cl)c2)c1 |  |  | Log 1/Ki app [3]: 6.01
42 | CC(=O)Nc1ccc(Cc2cnc(N)nc2N)cc1 | 4.08 | 3.03 | 
43 | CCCCCCCCOc1cc(Cc2cnc(N)nc2N)ccc1OC | 4.91 |  | Log 1/C (Escherichia coli [7]): Not detected
44 | CCCCCCCCCCCCOc1cccc(N2C(N)=NC(N)=NC2(C)C)c1 |  |  | Log 1/Ki app [3]: 5.88
45 | C=C(C)c1c(OC)cc(Cc2cnc(N)nc2N)cc1OC | 6.63 | 5.66 | 
46 | CN(Cc1cnc2nc(N)nc(N)c2n1)c1ccc(C(=O)N[C@@H](CCC(=O)O)C(=O)O)cc1 [METHOTREXATE] | 3.76 | 2.7 | 
47 | CCCCCCOc1cccc(Cc2cnc(N)nc2N)c1 | 4.81 | 4.53 | 
48 | Nc1ncc(Cc2ccc([N+](=O)[O-])cc2)c(N)n1 | 4.53 | 3.43 | 
49 | COCCOc1ccc(Cc2cnc(N)nc2N)cc1 | 4.61 | 3.11 | 
50 | COc1cc(Cc2cnc(N)nc2N)cc(OC)c1 | 6.08 | 4.55 | 
51 | CCCCCCOc1ccc(Cc2cnc(N)nc2N)cc1 | 4.79 | 4.55 | 
52 | COCCOc1c(OC)cc(Cc2cnc(N)nc2N)cc1OC [TETROXOPRIM] | 5.83 | 4.72 | 
53 | Cc1cccc(OCc2cccc(N3C(N)=NC(N)=NC3(C)C)c2)c1 |  |  | Log 1/C (Escherichia coli [1]): 3.27; Log 1/C (Escherichia coli [2]): 3.41; Log 1/Ki app [3]: 6.27
